Series [1] deals with T1, NAD-dependent protein deacetylase sirtuin-1 (Homo sapiens) (UniProt Q96EB6).
T1 sequence (whole entry): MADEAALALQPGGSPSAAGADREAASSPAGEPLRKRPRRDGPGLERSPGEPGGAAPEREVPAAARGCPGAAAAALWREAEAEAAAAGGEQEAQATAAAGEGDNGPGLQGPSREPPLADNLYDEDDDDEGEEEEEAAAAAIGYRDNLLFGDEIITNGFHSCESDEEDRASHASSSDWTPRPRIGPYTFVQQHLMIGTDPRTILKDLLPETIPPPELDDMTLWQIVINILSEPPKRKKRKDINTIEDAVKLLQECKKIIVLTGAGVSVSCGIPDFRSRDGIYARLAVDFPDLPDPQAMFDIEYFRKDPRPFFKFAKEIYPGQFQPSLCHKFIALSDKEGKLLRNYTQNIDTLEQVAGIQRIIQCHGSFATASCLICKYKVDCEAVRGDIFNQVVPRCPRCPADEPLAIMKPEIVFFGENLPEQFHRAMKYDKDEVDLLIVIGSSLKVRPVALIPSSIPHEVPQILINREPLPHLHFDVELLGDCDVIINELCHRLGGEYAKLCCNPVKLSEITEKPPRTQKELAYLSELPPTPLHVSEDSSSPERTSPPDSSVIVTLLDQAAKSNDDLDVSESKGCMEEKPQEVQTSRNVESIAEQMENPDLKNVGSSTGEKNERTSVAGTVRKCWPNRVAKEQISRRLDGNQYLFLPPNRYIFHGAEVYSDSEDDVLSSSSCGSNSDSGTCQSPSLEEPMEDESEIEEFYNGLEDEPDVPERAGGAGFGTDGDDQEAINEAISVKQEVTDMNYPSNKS
The experiment in a line: Inhibition of SirT1 assessed as increase in p53 expression in human MCF7 cells at 10 uM after 6 hrs by Western blotting. Format: cell-based. A digest of the protocol:
(§1)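 MCF-7 cells grown in DMEM with 10% FCS and gentamycin, seeded at 2 × 10⁵ per well on collagen-coated plates and incubated 42 h at 37 °C in 5% CO2. Compound in DMSO was added for 6 h. Lysis in LDS buffer, protein equalised by BCA, 4–12% bis-tris SDS-PAGE, PVDF blot. Total p53 detected with DO.1, PCNA as loading control, ECL detection. Scored semi-quantitatively against untreated level.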
(A western blot detects proteins with antibodies after separation by electrophoresis.)

Series [2] addresses T1, NAD-dependent protein deacetylase sirtuin-1 (Homo sapiens). The experiment in a line: Inhibition of recombinant human SitT1 at 60 uM by Fluor de Lys fluorescence assay. The method, boiled down:
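Human recombinant SirT1 deacetylation measured with the Fluor de Lys fluorescence kit at a fixed 60 µM inhibitor. Tested on two separate occasions; percent inhibition reported as a mean weighted to the standard error.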

Series [3] has the same target. The series is described as follows: Inhibition of SirT1 assessed as increase in p53 expression in human MCF7 cells at 5 uM after 6 hrs by Western blotting. It is filed as cell-based. A digest of the protocol:
as §1

Series [4] has the same target. The series is described as follows: Inhibition of SirT1 assessed as increase in p53 expression in human MCF7 cells at 2 uM after 6 hrs by Western blotting. Format: cell-based. A digest of the protocol: as §1
The nature of series [5]: Solubility of the compound in water by UV spectrophotometry. Format: physicochemical. A digest of the protocol:
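Extinction coefficient from absorbance at 273 nm of a 7-point 2-fold dilution series in acetonitrile; DMSO used first where needed. Coefficient taken from the slope of absorbance against molar concentration. Used to find the actual concentration of a nominal 100 µM aqueous solution made from 40 mM DMSO stock.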

Series [6] deals with T1, NAD-dependent protein deacetylase sirtuin-1 (Homo sapiens). The series is described as follows: Inhibition of SirT1 in human ARN8 cells assessed as p53 activation at 5 uM by beta-galactosidase reporter gene assay. Format: cell-based. A digest of the protocol:
(§2)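 p53-dependent transcription measured with a beta-galactosidase reporter in ARN8 cells, run in triplicate. Read-out is the ratio of signal in treated cells to DMSO-control cells, given to 2 significant figures; a positive or negative activity call is also recorded.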
Background: A reporter such as luciferase makes a cellular process visible.

Series [7] in a line: Drug metabolism in human H1299 cells after 16 hrs by mass spectrophotometry. It is filed as ADME, cell-based. As to conditions: nci-h1299, 16 h.
Series [8] can be described thus: Cytotoxicity against human H1299 cells at 30 uM. It is filed as cell-based. As to conditions: nci-h1299, 30 µM.
Series [9] deals with T1, NAD-dependent protein deacetylase sirtuin-1 (Homo sapiens). The experiment in a line: Inhibition of SirT1 in human ARN8 cells assessed as p53 activation at 10 uM by beta-galactosidase reporter gene assay. It is filed as cell-based. A digest of the protocol: as §2
In series [10] the target is T2, NAD-dependent protein deacetylase sirtuin-1 (Homo sapiens, UniProt Q96EB6).
T2 sequence (Q96EB6 whole entry): T1 sequence (whole entry)
The experiment in a line: Inhibition of recombinant human SitT1 by Fluor de Lys fluorescence assay.

The target in series [11] is T1, NAD-dependent protein deacetylase sirtuin-1 (Homo sapiens). The experiment in a line: Inhibition of SirT1 in human ARN8 cells assessed as p53 activation at 10 uM by beta-galactosidase reporter gene assay relative to control. Format: cell-based. The method, boiled down:
as §2

For series [12] the target is unchanged. The experiment in a line: Inhibition of SirT1 in human ARN8 cells assessed as p53 activation at 20 uM by beta-galactosidase reporter gene assay. It is filed as cell-based. A digest of the protocol:
as §2

For series [13] the target is unchanged. The series is described as follows: Inhibition of SirT1 in human ARN8 cells assessed as p53 activation at 5 uM by beta-galactosidase reporter gene assay relative to control. It is filed as cell-based. The method, boiled down:
as §2

For series [14], the target named is T3, NAD-dependent protein deacetylase sirtuin-2 (Homo sapiens, UniProt Q8IXJ6).
T3 sequence (Q8IXJ6 whole entry): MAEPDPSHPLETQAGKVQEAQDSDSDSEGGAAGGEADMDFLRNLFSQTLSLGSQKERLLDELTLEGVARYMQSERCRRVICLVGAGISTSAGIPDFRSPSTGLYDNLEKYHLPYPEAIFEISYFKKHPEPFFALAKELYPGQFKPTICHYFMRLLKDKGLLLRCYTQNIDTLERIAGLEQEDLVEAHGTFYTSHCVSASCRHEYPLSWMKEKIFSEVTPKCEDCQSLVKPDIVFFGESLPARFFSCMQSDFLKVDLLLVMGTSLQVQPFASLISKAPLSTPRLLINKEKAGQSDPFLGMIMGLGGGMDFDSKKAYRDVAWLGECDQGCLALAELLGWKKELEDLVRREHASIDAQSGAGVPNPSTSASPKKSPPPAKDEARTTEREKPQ
The series is described as follows: Inhibition of recombinant human SitT2 by Fluor de Lys fluorescence assay.

Series [15] addresses T1, NAD-dependent protein deacetylase sirtuin-1 (Homo sapiens). The experiment in a line: Inhibition of SirT1 in human ARN8 cells assessed as p53 activation at 20 uM by beta-galactosidase reporter gene assay relative to control. It is filed as cell-based. A digest of the protocol: as §2

Usually inhibition stands for the change of the read-out against control, counted positive when it falls. Usually solubility stands for the concentration that dissolves in the medium under given conditions. Low values mean little dissolved substance, high ones much dissolved substance. Broadly, the IC50 is the point on the concentration scale where inhibition reaches its midpoint.

≈ marks a conversion by molar mass, not a printed value. Calls of active or inactive are those of the source. The calls are words filed in the database; no cut-off is given here.

Consider `CN(C)CCCCC(=O)Nc1ccc(N(C)C(=S)NC(=O)c2ccc(C(C)(C)C)cc2)cc1`, for which the inhibition result in series [1], in [3] and in [4] was “inactive” throughout. Further, in [2], the inhibition stood at 6.6%.
`CN(C)CCCCC(=O)Nc1ccc(NC(=S)NC(=O)c2ccc(C(C)(C)C)cc2)cc1.Cl`: the inhibition entry in [1], in [3], in series [6], in series [4] and in series [9] was “Active” throughout. The solubility in [5] turned out to be 0.74 µg/mL. Moreover, the inhibition in [2] is 73.9%. The Drug metabolism entry in [7] was “Active”. The Activity entry in series [8] is “Toxic”.
In the case of `Cc1cccc(C(=O)NC(=S)Nc2ccc(NC(=O)CCCCN(C)C)cc2)c1`, the 50% inhibitory concentration (IC50) in series [10] and in series [14] was greater than 90 µM in each case. The fold change (FC) in series [11] is 0.89; in series [13] it was 0.94; in [15] it was 0.89. Also, the inhibition in [2] was 5.2%. Moreover, the inhibition result in series [6], in [9] and in series [12] was “inactive” in each case.
As for `COc1ccc(C(=O)NC(=S)Nc2ccc(NC(=O)CCCCN(C)C)cc2)cc1`, the half-inhibitory concentration (IC50) was greater than 90 µM in [10] and 50.6 µM in [14]. For the same compound, the fold change (FC) in series [11] came to 1.1; in [13], 1; in series [15], 1.12. For the same compound, the inhibition in series [2] was determined as 48.5%. Further, the inhibition result in [6], in series [9] and in series [12] was “inactive” each time.
As to `CN(C)CCCCCCCC(=O)Nc1ccc(NC(=S)NC(=O)c2ccc(C(C)(C)C)cc2)cc1.Cl`, the inhibition result in series [1], in series [3] and in series [4] was “Active” each time. In series [5], the solubility was greater than 1.01 µg/mL. Also, the inhibition in series [2] came to 70.9%. Moreover, the IC50 in series [14] amounted to 41.7 µM.
Take `Cc1ccccc1C(=O)NC(=S)Nc1ccc(NC(=O)CCCCN(C)C)cc1`: the IC50 in series [10] is greater than 90 µM; in series [14], 42.5 µM. For the same compound, the fold change (FC) in [11] was found to be 0.98; in series [13], 0.99; in [15], 0.84. Moreover, in series [2], the inhibition was determined as 9.9%. Besides, the inhibition result in series [6], in [9] and in series [12] was “inactive” in each case.
Consider `CC(=O)Nc1ccc(NC(=S)NC(=O)c2ccc(C(C)(C)C)cc2)cc1`, for which the inhibition result in [1], in series [3] and in [4] was “Active” in each case. Moreover, the concentration in solution in series [5] (solubility) came to 0.12 µg/mL (≈ 0.325 µM).
In the case of `CN(C)CCCCC(=O)Nc1ccc(NC(=S)NC(=O)c2ccc(Br)cc2)cc1`, the figures for the concentration for half-maximal inhibition (IC50) in series [10] and in [14] were greater than 90 µM and 55 µM, respectively. The fold change (FC) worked out at 1.1 in series [11], 1 in series [13] and 1.01 in series [15]. For the same compound, the inhibition in [2] amounted to 13.5%. The inhibition result in series [6], in series [9] and in series [12] was “inactive” each time.
Regarding `CN(C)CCOCCOCCOCCOCCOCC(=O)Nc1ccc(NC(=S)NC(=O)c2ccc(C(C)(C)C)cc2)cc1.Cl`, the inhibition result in series [1], in series [3] and in series [4] was “inactive” each time. Further, the solubility in series [5] was greater than 1.34 µg/mL. The 50% inhibitory concentration (IC50) in series [10] is greater than 60 µM; in series [14], greater than 90 µM. For the same compound, in series [2], the inhibition is 29.6%.
In the case of `CCCc1ccc(C(=O)NC(=S)Nc2ccc(NC(=O)CCCCN(C)C)cc2)cc1`, the 50% inhibitory concentration (IC50) in [10] is 60.2 µM; in series [14] it was 7.85 µM. Further, the fold change (FC) came to 1.5 in series [11], 1 in series [13] and 2.4 in series [15]. Moreover, the inhibition in series [2] came out at 50.9%. In [6], the inhibition entry was “inactive”. For the same compound, the inhibition entry in [9] and in series [12] was “Active” throughout.
On to `CN(C)CCCC(=O)Nc1ccc(NC(=S)NC(=O)c2ccc(C(C)(C)C)cc2)cc1.Cl`, for which the inhibition entry in [1] and in [3] was “Active” each time. The same compound returned a solubility in series [5] of 0.57 µg/mL. Besides, the 50% inhibitory concentration (IC50) in series [10] turned out to be 35.8 µM; in series [14] it was 12.8 µM. The inhibition in [2] was found to be 85.2%. The inhibition entry in series [4] was “inactive”.
Turning to `CN(C)CCCCC(=O)Nc1ccc(NC(=S)NC(=O)c2ccccc2)cc1`, the IC50 in series [10] and in series [14] was greater than 90 µM throughout. The fold change (FC) in [11] was 0.97; in series [13] it was 1.1; in [15] it was 0.92. Besides, in series [2], the inhibition was 3.5%. Moreover, the inhibition result in series [6], in series [9] and in series [12] was “inactive” each time.
For the compound `CN(C)CCCCC(=O)Nc1ccc(NC(=S)NC(=O)c2ccccc2Cl)cc1`, the concentration for half-maximal inhibition (IC50) in series [10] and in series [14] was greater than 90 µM in each case. For the same compound, the fold change (FC) stood at 1.1 in [11], 1.2 in [13] and 1.2 in series [15]. In [2], the inhibition is 29.3%. For the same compound, the inhibition entry in [6], in series [9] and in series [12] was “inactive” each time.
On to `CN(C)CCCCCC(=O)Nc1ccc(NC(=S)NC(=O)c2ccc(C(C)(C)C)cc2)cc1.Cl`, for which the inhibition entry in series [1], in series [3] and in series [4] was “Active” each time. Further, in series [5], the solubility is greater than 0.97 µg/mL. In addition, the inhibition in series [2] amounted to 96.2%. The concentration for half-maximal inhibition (IC50) in series [14] worked out at 21.3 µM.
Regarding `CN(C)CCCCC(=O)Nc1ccc(NC(=O)NC(=O)c2ccc(C(C)(C)C)cc2)cc1`, the results for the IC50 in [10] and in series [14] were 21.7 µM and 88.4 µM, respectively. For the same compound, the results for the fold change (FC) in series [11], in [13] and in series [15] were 7.3, 6.9 and 6.5, respectively. Further, in series [2], the inhibition is 93.6%. Also, the inhibition result in series [6], in series [9] and in [12] was “Active” each time.

The values above are taken from ChEMBL document CHEMBL1944602, “Synthesis and biological characterisation of sirtuin inhibitors based on the tenovins” (Bioorg Med Chem, 2012).
